Data taken from ChEMBL document CHEMBL4406804, “Discovery of a Potent Steroidal Glucocorticoid Receptor Antagonist with Enhanced Selectivity against the Progesterone and Androgen Receptors (OP-3633)” (J Med Chem, 2019).
Converted amounts (≈) assume the structure as drawn.

Legend:
Glucocorticoid receptor [1] = molecular target: T1, Glucocorticoid receptor (Homo sapiens, UniProt P04150); assay: Antagonist activity at human glucocorticoid receptor expressed in CHO-K1 cells assessed as inhibition of glucocorticoid receptor-dexamethasone coactivator protein-protein interaction incubated for 24 hrs by bioluminescence assay; format: cell-based
T1 sequence (P04150 whole entry): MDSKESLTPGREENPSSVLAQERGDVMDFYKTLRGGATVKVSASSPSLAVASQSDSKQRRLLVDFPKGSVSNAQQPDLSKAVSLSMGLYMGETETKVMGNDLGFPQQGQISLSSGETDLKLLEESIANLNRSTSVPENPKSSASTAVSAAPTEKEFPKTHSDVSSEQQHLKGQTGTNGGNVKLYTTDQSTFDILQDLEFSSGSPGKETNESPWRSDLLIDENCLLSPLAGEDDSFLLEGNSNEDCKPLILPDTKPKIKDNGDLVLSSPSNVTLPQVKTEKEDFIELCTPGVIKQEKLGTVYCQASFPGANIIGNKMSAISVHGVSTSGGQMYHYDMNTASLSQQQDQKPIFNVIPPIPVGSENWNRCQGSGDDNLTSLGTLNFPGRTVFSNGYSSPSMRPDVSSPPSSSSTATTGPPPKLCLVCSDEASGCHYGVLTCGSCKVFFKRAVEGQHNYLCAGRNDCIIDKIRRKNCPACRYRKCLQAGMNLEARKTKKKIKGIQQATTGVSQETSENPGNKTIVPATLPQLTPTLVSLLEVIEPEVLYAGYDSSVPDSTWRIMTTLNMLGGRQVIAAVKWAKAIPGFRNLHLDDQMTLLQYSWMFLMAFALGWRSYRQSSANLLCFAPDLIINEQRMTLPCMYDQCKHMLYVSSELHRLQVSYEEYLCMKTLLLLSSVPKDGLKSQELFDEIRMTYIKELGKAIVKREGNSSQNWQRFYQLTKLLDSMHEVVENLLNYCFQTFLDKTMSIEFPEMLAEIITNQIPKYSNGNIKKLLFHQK

CYP3A4 = CYP3A4 (Homo sapiens, UniProt P08684); assay: Inhibition of CYP3A4 (unknown origin) at 10 uM using midazolam as substrate relative to control; format: ADME; conditions: probe midazolam
[2] = AUC in dog at 5 mg/kg, po; format: ADME, organism-based, Canis lupus familiaris; conditions: in vivo
Mus musculus = assay: In vivo antagonist activity at glucocorticoid receptor in tumor of human HCC1806 cells xenografted in hsd:athymic Nude-Foxn1nu mouse assessed as reduction in cortisol-stimulated FKBP5 mRNA expression at 150 mg/kg, po administered as single dose via gavage and measured at 3 hrs post cortisol addition by qRT-PCR analysis (reference value: 2.3 to 4); format: functional
Summary of the method: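 HCC1806 TNBC xenograft tumors in mice. Cortisol 5 mg/kg given orally as a bolus to activate GR. The compound was given as a single oral gavage dose of 150 mg/kg, with vehicle controls. Tumors were collected 3 and 6 h after cortisol, and FKBP5 mRNA was measured by RT-qPCR relative to vehicle. n = 3 mice/group. One-way ANOVA with Dunnett's test versus vehicle.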

[3] = Toxicity in female rat assessed as effect on clinical observation at 250 mg/kg/day, po administered once daily via gavage for 14 days; format: organism-based; conditions: in vivo, 336 h
Cytochrome P450 3A4 = Cytochrome P450 3A4 (Homo sapiens, UniProt P08684); assay: Inhibition of CYP3A4 (unknown origin) using midazolam as substrate; format: ADME
[4] = Clearance in dog at 0.5 mg/kg, iv; format: ADME, organism-based, Canis lupus familiaris; conditions: in vivo
[5] = AUC in mini-pig at 5 mg/kg, po; format: ADME, organism-based, Sus scrofa domesticus; conditions: in vivo
[6] = Toxicity in female rat assessed as effect on ovarian weight at 250 mg/kg/day, po administered once daily via gavage for 14 days; format: organism-based; conditions: in vivo, 336 h
Androgen receptor = molecular target: T2, Androgen receptor (Homo sapiens, UniProt P10275); assay: Agonist activity at human androgen receptor in human LNCAP cells harboring firefly luciferase gene after 20 hrs by One-Glo luciferase reporter gene assay; format: cell-based
T2 sequence (P10275 whole entry): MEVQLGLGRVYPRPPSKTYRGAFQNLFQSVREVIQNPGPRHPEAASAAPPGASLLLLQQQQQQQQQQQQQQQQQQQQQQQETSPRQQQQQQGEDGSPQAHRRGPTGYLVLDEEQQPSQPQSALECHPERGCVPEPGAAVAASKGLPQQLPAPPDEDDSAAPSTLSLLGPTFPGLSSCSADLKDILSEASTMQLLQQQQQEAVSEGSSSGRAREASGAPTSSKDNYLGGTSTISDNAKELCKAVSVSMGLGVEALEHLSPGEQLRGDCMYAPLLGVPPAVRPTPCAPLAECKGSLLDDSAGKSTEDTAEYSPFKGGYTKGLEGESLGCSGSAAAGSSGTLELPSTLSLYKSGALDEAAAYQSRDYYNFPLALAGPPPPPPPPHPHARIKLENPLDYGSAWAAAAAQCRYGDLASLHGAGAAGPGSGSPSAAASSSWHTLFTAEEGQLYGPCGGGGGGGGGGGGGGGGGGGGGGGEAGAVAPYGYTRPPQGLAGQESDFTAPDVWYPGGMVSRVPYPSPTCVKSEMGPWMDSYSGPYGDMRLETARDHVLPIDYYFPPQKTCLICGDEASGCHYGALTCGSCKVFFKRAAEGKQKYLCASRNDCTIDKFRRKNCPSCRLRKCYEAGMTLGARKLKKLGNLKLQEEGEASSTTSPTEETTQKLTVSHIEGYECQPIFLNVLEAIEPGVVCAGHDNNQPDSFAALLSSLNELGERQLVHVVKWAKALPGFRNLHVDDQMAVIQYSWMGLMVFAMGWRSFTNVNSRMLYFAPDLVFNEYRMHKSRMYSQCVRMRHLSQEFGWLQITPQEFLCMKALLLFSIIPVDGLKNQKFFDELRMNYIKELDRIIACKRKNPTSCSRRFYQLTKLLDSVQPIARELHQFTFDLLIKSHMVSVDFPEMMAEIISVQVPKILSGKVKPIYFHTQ

[7] = Toxicity in female rat assessed as effect on uterine weight at 250 mg/kg/day, po administered once daily via gavage for 14 days; format: organism-based; conditions: in vivo, 336 h
[8] = Oral bioavailability in dog at 5 mg/kg; format: ADME, organism-based, Canis lupus familiaris; conditions: in vivo
[9] = Solubility of compound in PBS at pH 7.4; format: physicochemical
[10] = Half-life in mini-pig at 0.5 mg/kg, iv; format: ADME, organism-based, Sus scrofa domesticus; conditions: in vivo
Glucocorticoid receptor [11] = molecular target: T1, Glucocorticoid receptor; assay: Displacement of fluormone tracer from full length human recombinant glucocorticoid receptor expressed in baculovirus expression system incubated for 2 hrs by competitive fluorescence polarization binding assay
[12] = Oral bioavailability in rat at 5 mg/kg; format: ADME, organism-based; conditions: in vivo
Summary of the method: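 Rat PK study. The iv dose of 0.5 mg/kg was given in 10% DMSO, 70% PEG 400 and 20% water. The oral dose of 5 mg/kg was given in 5% DMSO / 95% of 0.2% Tween 80 in 0.25% CMC, adjusted to pH 4 for one compound. Read-outs were CL, Vss, iv t1/2, F, Cmax and AUC.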

CYP3A4, sequence (P08684 whole entry): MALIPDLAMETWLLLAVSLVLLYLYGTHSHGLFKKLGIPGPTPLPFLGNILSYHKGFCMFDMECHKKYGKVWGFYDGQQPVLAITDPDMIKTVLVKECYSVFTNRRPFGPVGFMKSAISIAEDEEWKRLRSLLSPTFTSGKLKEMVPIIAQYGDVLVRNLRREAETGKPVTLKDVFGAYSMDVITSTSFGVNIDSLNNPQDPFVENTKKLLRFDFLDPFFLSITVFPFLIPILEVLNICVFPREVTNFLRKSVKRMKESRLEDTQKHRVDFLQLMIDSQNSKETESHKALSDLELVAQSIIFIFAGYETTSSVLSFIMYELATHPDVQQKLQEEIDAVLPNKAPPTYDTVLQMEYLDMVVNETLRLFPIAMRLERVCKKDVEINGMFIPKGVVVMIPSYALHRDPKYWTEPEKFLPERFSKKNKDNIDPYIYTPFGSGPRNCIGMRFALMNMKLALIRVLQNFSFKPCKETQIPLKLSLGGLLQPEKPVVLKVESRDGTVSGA
Cytochrome P450 3A4, sequence (P08684 whole entry): as above

CC#C[C@]1(O)CC[C@H]2[C@@H]3CCC4=CC(=O)CC[C@]4(C)[C@H]3[C@@H](c3ccc(N(C)C)cc3)C[C@@]21C
IC50 (Glucocorticoid receptor [1]): 16 nM
inhibition at 10 µM (CYP3A4): 34%
AUC [2]: 5930 ng·h/mL
fold change (FC) (Mus musculus): 2.8
Activity [3]: Non-Toxic
IC50 (Cytochrome P450 3A4): > 10000 nM
clearance [4]: 10.2 mL/min/kg
AUC [5]: 2450 ng·h/mL
Activity [6]: Non-Toxic
EC50 (Androgen receptor): > 2500 nM
Activity [7]: Non-Toxic
bioavailability [8]: 67.6%
solubility [9]: 20.6 µM (≈ 9.18 µg/mL)
half-life [10]: 2.71 h
IC50 (Glucocorticoid receptor [11]): 8.5 nM
bioavailability [12]: 62%
